From ChEMBL document CHEMBL1833819, “Dihydroquinazolines as a novel class of Trypanosoma brucei trypanothione reductase inhibitors: discovery, synthesis, and characterization of their binding mode by protein crystallography” (J Med Chem, 2011)

Columns and labels:
Trypanothione reductase [1] = biological target: T1, Trypanothione reductase (Trypanosoma brucei brucei, UniProt P39051); assay: Inhibition of recombinant trypanothione reductase from Trypanosoma brucei brucei S427 by DTNB-coupled spectrophotometric assay
T1 sequence (P39051 whole entry): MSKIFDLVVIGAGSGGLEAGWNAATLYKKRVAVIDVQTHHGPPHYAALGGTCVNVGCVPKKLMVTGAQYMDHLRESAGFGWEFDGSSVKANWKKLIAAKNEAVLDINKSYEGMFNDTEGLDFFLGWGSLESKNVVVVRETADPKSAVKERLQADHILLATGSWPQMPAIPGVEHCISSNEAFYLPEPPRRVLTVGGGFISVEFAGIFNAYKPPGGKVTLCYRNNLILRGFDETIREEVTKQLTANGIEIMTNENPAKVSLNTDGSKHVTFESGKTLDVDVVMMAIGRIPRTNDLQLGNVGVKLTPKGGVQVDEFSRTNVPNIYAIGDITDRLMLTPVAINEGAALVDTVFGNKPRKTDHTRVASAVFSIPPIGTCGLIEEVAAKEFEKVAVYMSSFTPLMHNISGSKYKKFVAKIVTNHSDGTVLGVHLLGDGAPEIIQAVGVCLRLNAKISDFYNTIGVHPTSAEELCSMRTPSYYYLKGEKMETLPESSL
Outline: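 Recombinant T. brucei brucei S427 TryR tested in a nonenzymatically coupled spectrophotometric assay, where DTNB reduction to TNB is followed as A412 increase. IC50 is the mean of independent duplicates (at least two replicates).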

MRC5 = assay: Cytotoxicity against human MRC5 cells by resazurin fluorescence-based viability assay; type: cell-based
Outline: (§1)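 Bloodstream-form T. b. brucei parasites and MRC5 cells were assayed in resazurin fluorescence-based viability tests. […] Pentamidine served as the positive control in all T. brucei plates.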

[2] = test system: Trypanosoma brucei brucei; assay: Antitrypanosomal activity against blood stream form Trypanosoma brucei brucei by resazurin fluorescence-based viability assay; type: functional, organism-based; outline: as §1
Trypanothione reductase [3] = biological target: Trypanothione reductase (Trypanosoma cruzi, UniProt P28593); assay: Inhibition of trypanothione reductase from Trypanosoma cruzi by DTNB-coupled spectrophotometric assay
Chain of Trypanothione reductase (Trypanosoma cruzi, UniProt P28593) (P28593 whole entry): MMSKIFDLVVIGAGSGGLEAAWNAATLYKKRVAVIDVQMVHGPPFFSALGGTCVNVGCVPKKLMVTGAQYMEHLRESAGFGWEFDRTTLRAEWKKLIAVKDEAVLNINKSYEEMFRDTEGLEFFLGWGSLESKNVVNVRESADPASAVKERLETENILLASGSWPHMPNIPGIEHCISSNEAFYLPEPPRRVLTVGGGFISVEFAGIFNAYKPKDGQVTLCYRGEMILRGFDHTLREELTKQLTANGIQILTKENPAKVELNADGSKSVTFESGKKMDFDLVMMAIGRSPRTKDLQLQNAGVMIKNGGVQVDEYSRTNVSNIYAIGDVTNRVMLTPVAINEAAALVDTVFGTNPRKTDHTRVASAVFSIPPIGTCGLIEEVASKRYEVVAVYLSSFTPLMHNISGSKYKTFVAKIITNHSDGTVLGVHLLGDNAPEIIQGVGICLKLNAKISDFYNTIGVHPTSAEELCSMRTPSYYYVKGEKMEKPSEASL

Trypanothione reductase [4] = biological target: T1, Trypanothione reductase; assay: Competitive inhibition of recombinant trypanothione reductase from Trypanosoma brucei brucei S427 by Lineweaver burk method

SMILES | IC50 (Trypanothione reductase [1]) [nM] | other results
CC1=Nc2ccc(-c3ccncc3)cc2C(c2ccccc2)N1CCN1CCCCC1 (configuration not stated) | 4400 | 
CC1=Nc2ccc(-c3ccsc3)cc2C(c2ccccc2)N1CCN1CCCCC1 (configuration not stated) | 790 | 
CC1=Nc2ccc(Cl)cc2C(c2cccc(F)c2)N1CCN1CCCCC1 (configuration not stated) | 900 | EC50 (MRC5): 10000 nM; EC50 [2]: 2000 nM
COc1cccc(C2c3cc(Cl)ccc3N=C(C)N2CCN2CCCCC2)c1 (configuration not stated) | 28000 | 
CC1=Nc2ccc(Cl)cc2C(c2cccc(Cl)c2)N1CCN1CCCCC1 (configuration not stated) | 1200 | 
CCC1=Nc2ccc(Br)cc2C(c2ccccc2)N1CC(=O)OC (racemic) | 23000 | 
CC1=Nc2ccc(Br)cc2C(c2ccccc2)N1CC(=O)O (racemic) | 37000 | 
CC1=Nc2ccc(Br)cc2C(c2ccccc2)N1CC(=O)NN (racemic) | 15000 | 
COC(=O)CN1C(CN2CCOCC2)=Nc2ccc(Br)cc2C1c1ccccc1 (racemic) | 89000 | 
COC(=O)CN1C(C)=Nc2ccc(C)cc2C1c1ccccc1 (racemic) | 67000 | IC50 (Trypanothione reductase [3]): 38000 nM
COC(=O)CN1C(CCN2CCOCC2)=Nc2ccc(Br)cc2C1c1ccccc1 (racemic) | 93000 | 
COC(=O)CN1C(c2ccccc2)=Nc2ccc(C)cc2C1c1ccccc1 (racemic) | > 100000 | 
COC(=O)CN1C(c2cc(OC)c(OC)c(OC)c2)=Nc2ccc(C)cc2C1c1ccccc1 (racemic) | > 100000 | 
CC1=Nc2ccc(Cl)cc2C(c2ccccc2)N1Cc1ccccc1 (racemic) | 930 | EC50 (MRC5): 46000 nM; EC50 [2]: 13000 nM
CC1=Nc2ccc(Cl)cc2C(c2ccccc2)N1CCc1ccccc1 (racemic) | 2000 | 
COc1ccccc1CN1C(C)=Nc2ccc(Cl)cc2C1c1ccccc1 (racemic) | 1100 | 
CC1=Nc2ccc(Cl)cc2C(c2ccccc2)N1Cc1ccccc1F (racemic) | 940 | EC50 (MRC5): 36000 nM; EC50 [2]: 14000 nM
CC1=Nc2ccc(Cl)cc2C(c2ccccc2)N1Cc1cccc(Cl)c1 (racemic) | 3500 | 
CC1=Nc2ccc(Cl)cc2C(c2ccccc2)N1Cc1cccc(C(F)(F)F)c1 (racemic) | 1500 | 

SMILES | IC50 (Trypanothione reductase [1]) [nM] | other results
CC1=Nc2ccc(Cl)cc2C(c2ccccc2)N1Cc1cccc(N(C)C)c1 (racemic) | 810 | EC50 (MRC5): 27000 nM; EC50 [2]: 6400 nM
CC1=Nc2ccc(Cl)cc2C(c2ccccc2)N1Cc1ccc(C)cc1 (racemic) | 1300 | 
CC1=Nc2ccc(Cl)cc2C(c2ccccc2)N1Cc1ccc(Cl)cc1 (racemic) | 2200 | 
CC1=Nc2ccc(Cl)cc2C(c2ccccc2)N1Cc1ccc(C(F)(F)F)cc1 (racemic) | 2200 | 
CCN1C(C)=Nc2ccc(Cl)cc2C1c1ccccc1 (racemic) | 1200 | 
CC1=Nc2ccc(Cl)cc2C(c2ccccc2)N1CCN1CCCCC1 (racemic) | 1800 | EC50 (MRC5): 14000 nM; EC50 [2]: 1300 nM
CC1=Nc2ccc(Cl)cc2C(c2ccccc2)N1CCN1CCOCC1 (racemic) | 2800 | 
CC1=Nc2ccc(Cl)cc2C(c2ccccc2)N1CCN1CCN(C)CC1 (racemic) | 930 | EC50 (MRC5): 4600 nM; Ki (Trypanothione reductase [4]): 320 nM
CC1=Nc2ccc(Cl)cc2C(c2ccccc2)N1CCN(C)C (racemic) | 3500 | 
CC1=Nc2ccc(Cl)cc2C(c2ccccc2)N1CCCN(C)C (racemic) | 1000 | EC50 (MRC5): 2700 nM
CNCCN1C(C)=Nc2ccc(Cl)cc2C1c1ccccc1 (racemic) | 2000 | 
CC1=Nc2ccc(Cl)cc2C(c2ccccc2)N1CCO (racemic) | 1700 | 
CC1=Nc2ccc(Cl)cc2C(c2ccccc2)N1CCNC(=O)OC(C)(C)C (racemic) | 2600 | 
CC(=O)NCCN1C(C)=Nc2ccc(Cl)cc2C1c1ccccc1 (racemic) | 2100 | 
CC1=Nc2ccc(Cl)cc2C(c2ccccc2)N1CCNC(=O)C1CC1 (racemic) | 2300 | 
O=C1CN2C(=Nc3ccc(Br)cc3C2c2ccccc2)CN1 (racemic) | 37000 | 
O=C1CN2C(=Nc3ccc(Br)cc3C2c2ccccc2)CCN1 (racemic) | 39000 | 
COC(=O)CN1C(C)=Nc2ccc(Cl)cc2C1c1ccccc1 (racemic) | 9400 | 
COC(=O)CN1C(C)=Nc2ccc(Br)cc2C1c1ccccc1Cl (racemic) | > 100000 | 
